What was measured:
[1] = commercially available antimicrobial peptide drug; cited from earlier work
B. subtilis ATCC 6633 = assay: MIC assay; assay type: cell-based; conditions: B. subtilis ATCC 6633, Gram-positive
How it was run: (§1)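 Broth microdilution: test compound dissolved in physiological saline, two-fold serially diluted across wells (50 μL broth each). 50 μL bacterial suspension added (1.0 × 10⁶ CFU/mL). Incubation 16 h at 37 °C with constant agitation. MIC read visually together with absorbance at 600 nm. Each sample run in triplicate.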

S. aureus (MDR) = assay: MIC assay; assay type: cell-based; conditions: Gram-positive
How it was run: as §1

E. coli ATCC 25922 = assay: MIC assay; assay type: cell-based; conditions: E. coli ATCC 25922, Gram-negative
How it was run: as §1

E. aerogenes (MDR) = assay: MIC assay; assay type: cell-based; conditions: Gram-negative
How it was run: as §1

A. baumannii (MDR) = assay: MIC assay; assay type: cell-based; conditions: Gram-negative
How it was run: as §1

C. freundii (MDR) = assay: MIC assay; assay type: cell-based; conditions: Gram-negative
How it was run: as §1

Hemolytic assay = assay type: cell-based, human
How it was run: (§2)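 Human erythrocytes from heparinised blood, washed three times in PBS (centrifuged 1800 rpm, 4 °C, 5 min), used as a 5 % (v/v) suspension. Peptide two-fold dilutions in PBS, final 0.78–50 μM. Incubation 1 h at 37 °C, then 3000 rpm for 5 min; supernatant hemoglobin read at A405. Controls: PBS (0 %) and 1 % Triton X-100 (100 %). Five replicates; HC₅₀ derived as median hemolytic concentration.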

all bacteria tested = assay: Geometric mean of MICs and selectivity index, all bacteria; assay type: cell-based; conditions: geometric mean of MICs against all bacteria
How it was run: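 Geometric mean of the broth-microdilution MICs (μM) across all bacterial strains tested. It serves as the denominator of the selectivity index, SI = HC₅₀ (μM) / GM.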

Gram-positive bacteria = assay: Geometric mean of MICs and selectivity index, Gram-positive bacteria; assay type: cell-based; conditions: geometric mean of MICs
Gram-negative bacteria = assay: Geometric mean of MICs and selectivity index, Gram-negative bacteria; assay type: cell-based; conditions: geometric mean of MICs
Plasma stability by HPLC = assay type: in vitro ADME; conditions: human, human plasma 25 % (v/v)
How it was run: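 An 8 mM aqueous stock of peptide (1 mL) was added to 3 mL of 25 % (v/v) human plasma and incubated at 37 °C with agitation, sampling from 0–48 h and up to 14 days. Each sample was quenched with an equal volume of 90 % acetonitrile/10 % TFA, cooled to 4 °C and spun at 10000 rpm for 10 min. Supernatant was quantified by HPLC against standard curves (0.0625–8 mM). Triplicates.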

[2] = test system: human red blood cells (hRBCs); assay: Hemolytic assay; assay type: cell-based; conditions: median hemolytic concentration, 5 % hRBCs, 1 h, 37 °C
How it was run: as §2

Cytotoxicity assay = assay type: cell-based, human
How it was run: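 293T human embryonic kidney cells were seeded and grown 24 h, then exposed for 24 h to a concentration series of test compound in DMEM. CCK-8 reagent was added for 2 h at 37 °C, and absorbance was read at 450 nm. Five replicates per sample.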

| Substance | half-life [1] | MIC (B. subtilis ATCC 6633) | MIC (S. aureus (MDR)) | MIC (E. coli ATCC 25922) | MIC (E. aerogenes (MDR)) | MIC (A. baumannii (MDR)) | MIC (C. freundii (MDR)) | hemolysis at 50 µM (Hemolytic assay) | GMall (all bacteria tested) | GM+ (Gram-positive bacteria) | GM- (Gram-negative bacteria) | half-life at 2 mM (Plasma stability by HPLC) | HC50 [2] | CC50 (Cytotoxicity assay) |
| --- | --- | --- | --- | --- | --- | --- | --- | --- | --- | --- | --- | --- | --- | --- |
| polymyxin E | 0.39 h | – | – | – | – | – | – | – | – | – | – | – | – | – |
| Ac-GLRKFLRKFFNKIKR-NH2 [P-α, Ac-GLRKFLRKFFNKIKR-NH2] | – | 6.25 µM | 6.25 µM | 6.25 µM | 12.5 µM | 6.25 µM | 6.25 µM | 1.5% | 7.02 µM | 6.25 µM | 14.87 µM | 15.3 h | – | – |
| Ac-GLFKFLRKFFNKIKR-NH2 [P-β, Ac-GLFKFLRKFFNKIKR-NH2] | – | 6.25 µM | 6.25 µM | 6.25 µM | 12.5 µM | 6.25 µM | 6.25 µM | – | 7.02 µM | 6.25 µM | 7.43 µM | – | 136.69 µM | 28.2 µM |
| Ac-GLFKFLRKFFNFIKR-NH2 [P-γ, Ac-GLFKFLRKFFNFIKR-NH2] | – | 12.5 µM | 50 µM | 12.5 µM | 50 µM | 12.5 µM | 50 µM | – | – | – | – | – | – | – |
| Ac-GLRKVLRKFVNKIKR-NH2 [P-α-01, Ac-GLRKVLRKFVNKIKR-NH2] | – | 6.25 µM | 25 µM | 12.5 µM | 50 µM | 12.5 µM | 6.25 µM | – | – | – | – | – | – | – |
| Ac-GLRKLLRKFLNKIKR-NH2 [P-α-04, Ac-GLRKLLRKFLNKIKR-NH2] | – | 3.125 µM | 3.125 µM | 3.125 µM | 6.25 µM | 6.25 µM | 3.125 µM | – | 3.94 µM | 3.13 µM | 4.42 µM | 17.4 h | >1000 µM | 193 µM |
| Ac-GLWKWLRKFWNKIKR-NH2 [P-β-02, Ac-GLWKWLRKFWNKIKR-NH2] | – | 6.25 µM | 25 µM | 12.5 µM | 25 µM | 12.5 µM | 12.5 µM | – | – | – | – | – | – | – |
| Ac-GLRKALRKFANKIKR-NH2 [P-α-05, Ac-GLRKALRKFANKIKR-NH2] | – | 25 µM | 50 µM | 50 µM | 50 µM | 50 µM | 50 µM | – | – | – | – | – | – | – |
| Ac-GLRKILRKFINKIKR-NH2 [P-α-03, Ac-GLRKILRKFINKIKR-NH2] | – | 3.125 µM | 6.25 µM | 3.125 µM | 12.5 µM | 6.25 µM | 6.25 µM | – | – | – | – | – | – | – |
| Ac-GLRKMLRKFMNKIKR-NH2 [P-α-06, Ac-GLRKMLRKFMNKIKR-NH2] | – | 6.25 µM | 12.5 µM | 12.5 µM | 25 µM | 12.5 µM | 6.25 µM | – | – | – | – | – | – | – |
| Polymyxin B [reference compound] | – | 1.56 µM | 25 µM | 0.78 µM | – | 0.78 µM | – | – | – | – | – | – | – | – |
